An excerpt weighted towards active compounds, which were near 9.2% of everything screened.
HCT116 PTEN-null: suppresses growth of cells with PTEN deletion; HCT116 PTEN-null viability, CellTiter-Glo, 60 h; stronger effect = lower value; viability, % at 10 µM; 140,000 tested, 1.2% active;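 active = viability at or below a set limit, 4 SD under the median of all tested compounds, cut at about 3.7% in these data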;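 note: PTEN knockout HCT116 line with beta catenin targeted HCT116 as companion control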
HCT116 bCat-KO: beta-catenin-lacking colon tumor cell growth suppression; HCT116 beta-catenin knockout viability, CellTiter-Glo, 60 h; stronger effect = lower value; viability, % at 10 µM; 140,000 tested, 1.5% active;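 active = viability at or under a set limit, the compound median less 4 SD, cut at about 6% in these data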
Autophagy HCS: alters autophagy in cells | MEF GFP-LC3 puncta imaging; test concentration mostly 10 µM | calls only at 10 µM (by protocol) | 190,000 tested, 0.98% active;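 active = percentage of spot-positive cells more than 3 SD above its plate mean, without a fluorescence outlier flag or 80% toxicity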
Lmaj promast: inhibitors of Leishmania major promastigote growth. Leishmania major promastigotes, resazurin fluorescence viability. inhibition, % at 10 µM. 200,000 tested, 9% active; in the data active = inhibition above about 50%;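 note: promastigotes grown with compound for 44 hours at 28 °C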
Dynein transport: blocks dynein driven cargo transport along microtubules | AID 1381 | 3617.4 mouse cells, GR-EGFP nuclear translocation imaging; test concentration mostly 20 µM; stimulated with dexamethasone, 1 µM; stronger effect = lower value | 220,000 tested, 0.47% active | z-score, hits read low;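 active = plate z-score of nuclear minus cytoplasmic receptor signal below a set negative limit, without overly bright fluorescence or cell loss, cut at about -3.5 in these data, passing the limit was not always enough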;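 note: z-score of nuclear minus cytoplasmic ring GR-EGFP intensity difference per well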
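Buffer or medium: tet-free medium with charcoal-stripped serum / Also added: dexamethasone agonist, 1.0 µM final, for 30 min / Timing: induction 48 h, compound 1 h, agonist 30 min / Measured by: high-content fluorescence imaging after fixation / Read-out: nuclear-to-cytoplasmic GR-EGFP distribution per well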
L major 1uM: L. major promastigote growth inhibition, 1 uM repeat; shares compounds with Lmaj promast; inhibition, % at 1 µM; 1,100 tested, 13% active; AID 1258; resazurin fluorescence, 48 h;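 active = inhibition above about 50% in both repeat tests, limit read from the data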
Numbers stand for hits; n = inactive; x = no result given; + = active, no number.

SMILES	HCT116 PTEN-null	HCT116 bCat-KO	Autophagy HCS	Lmaj promast	Dynein transport	L major 1uM
O=C(O)c1cnc2[nH]c3ccccc3n2c1=O	x	x	x	x	n	x
O=C(Nc1ccccc1)c1ccc(CN2CCc3ccccc3C2)cc1	x	x	n	n	n	x
COc1ccc(CSc2ncnc3sccc23)cc1F	x	x	n	n	n	x
Cn1c(SCC(=O)N2CCCC2)nnc1-c1cnccn1	x	x	n	n	n	x
COc1ccc(CSc2nnnn2-c2ccccc2)cc1	n	n	n	100	n	n
C1CCC(OCCN2CCN(CCOC3CCCCC3)CC2)CC1	n	n	n	95	n	n
Cc1ccnc(NS(=O)(=O)c2ccc(NC(=O)C3C4C=CC(C4)C3C(=O)O)cc2)n1 (stereo not drawn)	x	x	n	n	n	x
CCCCc1nc(N2CCOCC2)c(C#N)c2c1COC(C)(C)C2	n	n	n	n	n	x
CN(CCN1CCc2ccccc2C1)Cc1nc(Cc2ccccc2F)no1	x	x	n	85	n	72
COCCOC(=O)C1=C(N)OC2=C(C(=O)CCC2)C1c1cccnc1 (stereo not drawn)	n	n	n	n	n	x
COc1ccc(/C=N/NC(=O)c2cccc([N+](=O)[O-])c2)cc1OS(=O)(=O)c1ccc(C)cc1	x	n	n	87	n	n
C=CCc1ccc(OCCCCCN2CCOCC2)c(OC)c1	n	n	n	100	n	58
CCOC(=O)N1CCN(CC(O)COc2ccccc2C(C)(C)C)CC1 (stereo not drawn)	n	n	n	n	n	x
CCOc1cc(CNCCSc2nnnn2C)cc(Br)c1OCc1ccccc1F	n	n	n	n	n	x
CCCCCCCNC1=CC(=O)CC(c2ccccc2)C1 (stereo not drawn)	n	n	n	99	n	n
CC(SC#N)C(=O)C12CC3CC(CC(C3)C1)C2 (stereo not drawn)	x	x	n	63	-6.8	n
CCOc1ccc(S(=O)(=O)N2Cc3ccccc3CC2C(=O)NCCCn2ccnc2)cc1 (stereo not drawn)	n	n	n	98	n	n
Cc1cc2nc(C3CCN(Cc4nnnn4Cc4ccccc4)CC3)[nH]c2cc1C	n	n	n	91	n	n
CN(C)NC1=CC(=[N+]2CCCC2)CC(C)(C)C1	x	x	n	n	n	x
COc1c(OC(C)=O)ccc(/C=C/c2ccc3cccc(OC)c3n2)c1[N+](=O)[O-]	n	n	n	n	n	x
Cc1cc(OC(=O)C(c2ccccc2)c2ccccc2)c([N+](=O)[O-])c(=O)[nH]1	n	n	n	58	n	n
Cc1oc2c(CN3CCCC3)c(O)ccc2c(=O)c1-c1ccc(Br)cc1	n	n	n	99	n	n
CCOc1ccccc1C(=O)OCC(=O)Nc1ccc(OC(F)F)cc1	n	n	n	n	n	x
CN(C(=O)CSc1nnc(C(F)(F)F)n1N)C1CCS(=O)(=O)C1 (stereo not drawn)	x	x	x	x	n	x
O=C(COC(=O)c1cn(-c2ccccc2)nc1-c1cccnc1)NC1CC1	x	x	n	n	n	x
SMILES	HCT116 PTEN-null	HCT116 bCat-KO	Autophagy HCS	Lmaj promast	Dynein transport	L major 1uM
O=C(c1ccc(Cl)c(S(=O)(=O)N2CCc3ccccc3C2)c1)N1CCN(c2ccccc2)CC1	n	n	n	n	n	x
Cc1cc(=O)nc2c3ccccc3n(C(C)C(=O)Nc3c(F)c(F)c(F)c(F)c3F)n12 (stereo not drawn)	x	x	n	n	n	x
Cc1cccc(CSc2cccc3cccnc23)c1	2.8	4.9	+	100	n	n
COC(=O)CNc1nc(-c2ccccc2F)nc2ccccc12	n	n	n	59	n	56
Cc1nn(-c2ccccn2)c2c1C(=O)C(Br)CC2 (stereo not drawn)	x	x	n	100	n	85
COC(C[C@H](O)C[C@H](O)COCc1ccccc1)OC	x	x	x	x	n	x
Cc1nn(CC(=O)O)c(C)c1N	x	x	x	x	n	x
CN1CCN(c2ncccc2S(=O)(=O)N2CCCCC2)CC1	n	n	n	n	n	x
Cc1ccc(-c2cc(-c3ccc(F)cc3)c(C#N)c(N)n2)o1	n	n	n	60	n	n
CN(C)c1ccc(N2CN=C3SCC(=O)N3C2)cc1	n	n	n	62	n	n
Cc1cc(=O)n2[nH]c(N)c(N=Nc3ccccc3)c2n1	n	n	n	n	n	x
Cc1ccc(-c2cc(C(F)F)nc(NCc3cccnc3)n2)cc1	n	n	n	57	n	n
CCN(CC)CCCOc1nc(C)nc2c1oc1ccccc12	n	n	n	75	n	n
N/C(=N\OC(=O)CCC1CCCCC1)c1ccc([N+](=O)[O-])cc1	n	n	n	76	n	n
C=CCSc1nnnn1-c1ccc(OC)cc1	n	n	n	n	n	x
Fc1ccc(-c2cc(-c3nnc4n3CCCCC4)c3ccccc3n2)cc1	n	n	n	52	n	n
O=C1NCN(c2ccccc2)C12CCN(c1nnnn1-c1ccccc1)CC2	n	n	n	81	n	n
O=C(O)c1cccnc1Sc1ccccc1	n	n	n	56	n	n
C/C(N)=C(/C#N)C(=O)COC(=O)Cc1coc2ccc3ccccc3c12	x	x	n	n	n	x
O=C(O)Cc1c(C(=O)O)[nH]c2ccc(C(=O)O)cc12	x	x	x	x	n	x
Nc1nnc(-c2cn(-c3ccccc3)nc2-c2ccccc2)o1	n	n	n	55	n	n
O=C(NCCN1CCOCC1)c1cccc(Cl)c1	n	n	n	n	n	x
Cc1ccc(C[n+]2cccc(-c3ccccc3)c2)c(C)c1	n	n	n	91	n	n
Cc1ccc(S(=O)(=O)N/N=C/c2ccc(OCC(=O)N3CCOCC3)cc2)cc1	x	x	n	n	n	x
COC(=O)c1cccc(NS(=O)(=O)c2cccs2)c1C	n	n	n	n	n	x
SMILES	HCT116 PTEN-null	HCT116 bCat-KO	Autophagy HCS	Lmaj promast	Dynein transport	L major 1uM
CC1(C)CN(c2ccccc2)N(C(=O)c2ccc(C#N)cc2)C1=O	n	n	n	54	n	n
Cc1onc(-c2ccccc2Cl)c1C(=O)N1CCN(c2ncccn2)CC1	x	x	n	n	n	x
O=C(OCCCN1CCOCC1)c1ccc(O)c(O)c1	x	x	x	x	n	x
O=C(/C=C/c1ccccc1)CC(O)(c1ccccc1)C(F)(F)F (stereo not drawn)	x	3.9	n	100	n	76
CCCCc1cc(=O)oc2cc(O)cc(O)c12	x	x	n	n	n	x
CC(Sc1n[nH]c(N)n1)C(=O)C12CC3CC(CC(C3)C1)C2 (stereo not drawn)	x	n	n	n	n	x
OCCC1CN(Cc2nc3ccc(F)cc3[nH]2)CCN1C1CCCC1 (stereo not drawn)	x	x	x	x	n	x
C=C(C)c1cccc(C(C)(C)NC(=O)N(C)C2CCN(C)CC2)c1	x	x	n	98	n	n
CC(C(=O)Nc1ccccc1-c1ccccc1)N(C)Cc1nc2ccccc2c(=O)[nH]1 (stereo not drawn)	x	x	n	n	n	x
